Source: ChEMBL document CHEMBL1154842, “Synthesis, radiolabeling, and biological evaluation of (R)- and (S)-2-amino-3-[(18)F]fluoro-2-methylpropanoic acid (FAMP) and (R)- and (S)-3-[(18)F]fluoro-2-methyl-2-N-(methylamino)propanoic acid (NMeFAMP) as potential PET radioligands for imaging brain tumors” (J Med Chem, 2010)

Experiments:
9L [1] = test: Cellular uptake in rat 9L cells assessed as inhibition of uptake at 5 uCi measured […] by gamma counting in presence of system A transport inhibitor MeAIB relative to control; type: ADME, cell-based; set-up: scale not given: the % may be the effect or the level left
How it was run: (§1)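 9L rat gliosarcoma cells, grown in DMEM with 10% FCS, were trypsinised and washed in HBSS. About 5×10^5 cells were incubated with 5 μCi tracer in amino-acid-free HBSS for 30 min at 37 °C, with or without 10 mM final BCH, MeAIB or ACS (3.3 mM each Ala/Cys/Ser). Cells were washed cold, gamma-counted and decay-corrected. Inhibition is percent of control; triplicates, one-way ANOVA.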

9L [2] = test: Cellular uptake in rat 9L cells at 5 uCi measured […] by gamma counting in presence of system A transport inhibitor MeAIB; type: ADME, cell-based
How it was run: (§2)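 9L rat gliosarcoma cells (DMEM, 10% FCS, 37 °C, 5% CO2) were trypsinised and washed in HBSS. About 5×10^5 cells took up 5 μCi tracer for 30 min in 0.1 mL amino acid-free HBSS, with inhibitor at 10 mM final (ACS: 3.3 mM each of alanine, cysteine, serine). Cells were spun and rinsed twice with ice-cold HBSS, then gamma counted with decay correction. Triplicates; uptake is % ID per 5×10^5 cells.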

9L [3] = test: Cellular uptake in rat 9L cells at 5 uCi measured […] by gamma counting in presence of system L transport inhibitor BCH; type: ADME, cell-based; how it was run: as §2
9L [4] = test: Cellular uptake in rat 9L cells at 5 uCi measured […] by gamma counting; type: ADME, cell-based
How it was run: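 9L rat gliosarcoma cells, grown in DMEM with 10% FCS, were trypsinised and washed in HBSS. About 5×10^5 cells were exposed to 5 μCi tracer in amino-acid-free HBSS for 30 min at 37 °C, 5% CO2, then centrifuged and rinsed twice with ice-cold HBSS. Cells were gamma-counted and decay-corrected, with uptake reported as % of initial dose per 5×10^5 cells ± SD, n=3.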

9L [5] = test: Cellular uptake in rat 9L cells at 5 uCi measured per 0.5 million cells by gamma counting in presence of system ASC transport inhibitor ACS
9L [6] = test: Cellular uptake in rat 9L cells assessed as inhibition of uptake at 5 uCi measured […] by gamma counting in presence of system ASC transport inhibitor ACS relative to control; type: ADME, cell-based; set-up: scale not given: the % may be the effect or the level left; how it was run: as §1
9L [7] = test: Cellular uptake in rat 9L cells assessed as inhibition of uptake at 5 uCi measured […] by gamma counting in presence of system L transport inhibitor BCH relative to control; type: ADME, cell-based; set-up: scale not given: the % may be the effect or the level left; how it was run: as §1
Bone [8] = test: Biodistribution in bone of Fischer 344 rat bearing rat 9L cells at 20 uCi, iv after 60 mins; type: ADME, organism-based, Bone element; details: in vivo, 1 h
How it was run: (§3)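 Male Fischer 344 rats (200–250 g) carrying intracranial 9L gliosarcoma (5×10^4 cells implanted stereotactically, 10–12 days growth), under ketamine:xylazine anaesthesia. About 20 μCi tracer in 0.5 mL sterile saline given via tail-vein catheter. Groups of 4–5 were killed by intracardiac KCl at 15 (NMeFAMP only), 30, 60 or 120 min. Tissues were weighed and gamma-counted, decay-corrected, and reported as %ID/g, mean ± SD.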

[9] = Biodistribution in testis of Fischer 344 rat bearing rat 9L cells at 20 uCi, iv after 60 mins; type: ADME, organism-based; details: in vivo, 1 h; how it was run: as §3
Lung [10] = test: Biodistribution in lung of Fischer 344 rat bearing rat 9L cells at 20 uCi, iv after 60 mins; type: ADME, organism-based; details: in vivo, 1 h; how it was run: as §3
[11] = Ratio of drug level from tumor to brain of Fischer 344 rat bearing rat 9L cells at 20 uCi, iv after 60 mins; details: in vivo, 1 h
Pancreas [12] = test: Biodistribution in pancreas of Fischer 344 rat bearing rat 9L cells at 20 uCi, iv after 120 mins; type: ADME, organism-based; details: in vivo, 2 h; how it was run: as §3
Heart [13] = test: Biodistribution in heart of Fischer 344 rat bearing rat 9L cells at 20 uCi, iv after 60 mins; type: ADME, organism-based; details: in vivo, 1 h; how it was run: as §3
[14] = Biodistribution in testis of Fischer 344 rat bearing rat 9L cells at 20 uCi, iv after 120 mins; type: ADME, organism-based; details: in vivo, 2 h; how it was run: as §3
[15] = Biodistribution in tumor of Fischer 344 rat bearing rat 9L cells at 20 uCi, iv after 30 mins; type: ADME, organism-based, Neoplasm; details: in vivo, 0.5 h; how it was run: as §3
Heart [16] = test: Biodistribution in heart of Fischer 344 rat bearing rat 9L cells at 20 uCi, iv after 120 mins; type: ADME, organism-based; details: in vivo, 2 h; how it was run: as §3
Pancreas [17] = test: Biodistribution in pancreas of Fischer 344 rat bearing rat 9L cells at 20 uCi, iv after 60 mins; type: ADME, organism-based; details: in vivo, 1 h; how it was run: as §3
Spleen [18] = test: Biodistribution in spleen of Fischer 344 rat bearing rat 9L cells at 20 uCi, iv after 120 mins; type: ADME, organism-based; details: in vivo, 2 h; how it was run: as §3
Liver [19] = test: Biodistribution in liver of Fischer 344 rat bearing rat 9L cells at 20 uCi, iv after 60 mins; type: ADME, organism-based; details: in vivo, 1 h; how it was run: as §3
[20] = Ratio of drug level from tumor to brain of Fischer 344 rat bearing rat 9L cells at 20 uCi, iv after 120 mins; type: ADME, organism-based; details: in vivo, 2 h
Bone [21] = test: Biodistribution in bone of Fischer 344 rat bearing rat 9L cells at 20 uCi, iv after 120 mins; type: ADME, organism-based, Bone element; details: in vivo, 2 h; how it was run: as §3
Brain = test: Biodistribution in brain of Fischer 344 rat bearing rat 9L cells at 20 uCi, iv after 30 mins; details: in vivo, 0.5 h
[22] = rat, in vivo, iv, 1 h
Liver [23] = test: Biodistribution in liver of Fischer 344 rat bearing rat 9L cells at 20 uCi, iv after 30 mins; type: ADME, organism-based; details: in vivo, 0.5 h; how it was run: as §3
Muscle tissue [24] = test: Biodistribution in muscle of Fischer 344 rat bearing rat 9L cells at 20 uCi, iv after 30 mins; type: ADME, organism-based; details: in vivo, 0.5 h; how it was run: as §3
[25] = Biodistribution in testis of Fischer 344 rat bearing rat 9L cells at 20 uCi, iv after 30 mins; type: ADME, organism-based; details: in vivo, 0.5 h; how it was run: as §3
Bone [26] = test: Biodistribution in bone of Fischer 344 rat bearing rat 9L cells at 20 uCi, iv after 30 mins; type: ADME, organism-based, Bone element; details: in vivo, 0.5 h; how it was run: as §3
Blood [27] = test: Biodistribution in blood of Fischer 344 rat bearing rat 9L cells at 20 uCi, iv after 60 mins; type: ADME, organism-based; details: in vivo, 1 h; how it was run: as §3
Kidney [28] = test: Biodistribution in kidney of Fischer 344 rat bearing rat 9L cells at 20 uCi, iv after 30 mins; type: ADME, organism-based; details: in vivo, 0.5 h; how it was run: as §3
Spleen [29] = test: Biodistribution in spleen of Fischer 344 rat bearing rat 9L cells at 20 uCi, iv after 30 mins; type: ADME, organism-based; details: in vivo, 0.5 h; how it was run: as §3
Spleen [30] = test: Biodistribution in spleen of Fischer 344 rat bearing rat 9L cells at 20 uCi, iv after 60 mins; type: ADME, organism-based; details: in vivo, 1 h; how it was run: as §3
Kidney [31] = test: Biodistribution in kidney of Fischer 344 rat bearing rat 9L cells at 20 uCi, iv after 120 mins; type: ADME, organism-based; details: in vivo, 2 h; how it was run: as §3
Muscle tissue [32] = test: Biodistribution in muscle of Fischer 344 rat bearing rat 9L cells at 20 uCi, iv after 60 mins; type: ADME, organism-based; details: in vivo, 1 h; how it was run: as §3
Liver [33] = test: Biodistribution in liver of Fischer 344 rat bearing rat 9L cells at 20 uCi, iv after 120 mins; type: ADME, organism-based; details: in vivo, 2 h; how it was run: as §3
[34] = Biodistribution in tumor of Fischer 344 rat bearing rat 9L cells at 20 uCi, iv after 30 mins; details: in vivo, 0.5 h
Heart [35] = test: Biodistribution in heart of Fischer 344 rat bearing rat 9L cells at 20 uCi, iv after 30 mins; type: ADME, organism-based; details: in vivo, 0.5 h; how it was run: as §3
Kidney [36] = test: Biodistribution in kidney of Fischer 344 rat bearing rat 9L cells at 20 uCi, iv after 60 mins; type: ADME, organism-based; details: in vivo, 1 h; how it was run: as §3
Blood [37] = test: Biodistribution in blood of Fischer 344 rat bearing rat 9L cells at 20 uCi, iv after 30 mins; type: ADME, organism-based; details: in vivo, 0.5 h; how it was run: as §3
Lung [38] = test: Biodistribution in lung of Fischer 344 rat bearing rat 9L cells at 20 uCi, iv after 30 mins; type: ADME, organism-based; details: in vivo, 0.5 h; how it was run: as §3
Lung [39] = test: Biodistribution in lung of Fischer 344 rat bearing rat 9L cells at 20 uCi, iv after 120 mins; type: ADME, organism-based; details: in vivo, 2 h; how it was run: as §3
Muscle tissue [40] = test: Biodistribution in muscle of Fischer 344 rat bearing rat 9L cells at 20 uCi, iv after 120 mins; type: ADME, organism-based; details: in vivo, 2 h; how it was run: as §3
Blood [41] = test: Biodistribution in blood of Fischer 344 rat bearing rat 9L cells at 20 uCi, iv after 120 mins; type: ADME, organism-based; details: in vivo, 2 h; how it was run: as §3
Pancreas [42] = test: Biodistribution in pancreas of Fischer 344 rat bearing rat 9L cells at 20 uCi, iv after 30 mins; type: ADME, organism-based; details: in vivo, 0.5 h; how it was run: as §3
[43] = rat, in vivo, iv, 1 h; remark: listed apart in the source

CN[C@@](C)(CF)C(=O)O.Cl
Activity (9L [1]): 92%
Drug uptake (9L [2]): 0.6 %ID
Drug uptake (9L [3]): 3.26 %ID
Drug uptake (9L [4]): 7.08 %ID
Drug uptake (9L [5]): 0.75 %ID
Activity (9L [6]): 89%
Activity (9L [7]): 54%

C[C@](N)(CF)C(=O)O.Cl
Activity (9L [1]): 58%
Drug uptake (9L [2]): 5.51 %ID
Drug uptake (9L [3]): 4.27 %ID
Drug uptake (9L [4]): 13.06 %ID
Drug uptake (9L [5]): 1.7 %ID
Activity (9L [6]): 87%
Activity (9L [7]): 67%

C[C@](N)(C[18F])C(=O)O.Cl
Drug uptake (Bone [8]): 0.36 % ID/g
Drug uptake [9]: 0.17 % ID/g
Drug uptake (Lung [10]): 0.4 % ID/g
Ratio [11]: 28.6
Drug uptake (Pancreas [12]): 1.17 % ID/g
Drug uptake (Heart [13]): 0.34 % ID/g
Drug uptake [14]: 0.16 % ID/g
Ratio [15]: 38.2
Drug uptake (Heart [16]): 0.23 % ID/g
Drug uptake (Pancreas [17]): 2.05 % ID/g
Drug uptake (Spleen [18]): 0.39 % ID/g
Drug uptake (Liver [19]): 0.65 % ID/g
Ratio [20]: 27.5
Drug uptake (Bone [21]): 0.26 % ID/g
Drug uptake (Brain): 0.06 % ID/g
Drug uptake [22]: 0.1 % ID/g
Drug uptake (Liver [23]): 0.6 % ID/g
Drug uptake (Muscle tissue [24]): 0.32 % ID/g
Drug uptake [25]: 0.15 % ID/g
Drug uptake (Bone [26]): 0.23 % ID/g
Drug uptake (Blood [27]): 0.25 % ID/g
Drug uptake (Kidney [28]): 3.47 % ID/g
Drug uptake (Spleen [29]): 0.72 % ID/g
Drug uptake (Spleen [30]): 0.71 % ID/g
Drug uptake (Kidney [31]): 2.09 % ID/g
Drug uptake (Muscle tissue [32]): 0.52 % ID/g
Drug uptake (Liver [33]): 0.32 % ID/g
Drug uptake [34]: 2.46 % ID/g
Drug uptake (Heart [35]): 0.32 % ID/g
Drug uptake (Kidney [36]): 2.96 % ID/g
Drug uptake (Blood [37]): 0.28 % ID/g
Drug uptake (Lung [38]): 0.37 % ID/g
Drug uptake (Lung [39]): 0.23 % ID/g
Drug uptake (Muscle tissue [40]): 0.36 % ID/g
Drug uptake (Blood [41]): 0.16 % ID/g
Drug uptake (Pancreas [42]): 2.96 % ID/g
Drug uptake [43]: 2.82 % ID/g

N[C@]1(C(=O)O)C[C@@H]([18F])C1 [FLUCICLOVINE F18]
Drug uptake [22]: 0.26 % ID/g
